Twelve compounds from ChEMBL document CHEMBL4325883, “Non-chelating p-phenylidene-linked bis-imidazoline analogs of known influenza virus endonuclease inhibitors: Synthesis and anti-influenza activity” (Eur J Med Chem, 2019) can be followed below.

Where only a bound is given, the exact number is not on record here.

The nature of data set [1]: Cytotoxicity against MDCK cells after 24 hrs by MTT assay. Type of data set: cell-based, Canis lupus familiaris. The note with it: dog. In short, it runs like this:
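MDCK cells grown 24 h at 36 °C, 5% CO2 to confluence. Threefold dilutions in MEM added for 24 h. Cells washed twice with saline, then MTT in MEM for 1 h at 36 °C. Formazan dissolved in DMSO, OD read at 540 nm. CC50 (50% cell death) from four-parameter logistic fit.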
On the technique in general: Tetrazolium assays rely on reduction of a dye to a coloured formazan, in cell work by metabolically active cells.

Data set [2] in a line: Selectivity index, ratio of CC50 for MDCK cells to IC50 for Influenza A virus (A/Puerto Rico/8/34(H1N1)) […] infected in MDCK cells. Type of data set: toxicity, cell-based. The following applies: dog, read-out: Ratio CC50/IC50. The method in brief: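 SI computed as CC50/IC50. CC50 from the MTT assay on MDCK cells (24 h). IC50 is the concentration halving A/PR/8/34 (H1N1) titer in MDCK cells, measured by hemagglutination.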

For orientation: CC50 means the concentration giving 50% cytotoxicity. Read a low CC50 as greater toxicity to the cells. `c1cnc(N2CCN=C2c2ccc(C3=NCCN3c3cnccn3)cc2)cn1` had a CC50 at 24 h in data set [1] of more than 809 µM.
In turn, `FC(F)(F)c1ccc(N2CCN=C2c2ccc(C3=NCCN3c3ccc(C(F)(F)F)cn3)cc2)nc1` had a CC50 at 24 h in data set [1] of 455 µM. For the same compound, in data set [2], the selectivity ratio amounted to 4.
The compound `c1ccc(N2CCN=C2c2ccc(C3=NCCN3c3ccccc3)cc2)cc1` came in with a CC50 at 24 h in data set [1] of more than 817 µM. For the same compound, in data set [2], the selectivity ratio was more than 11.
The corresponding values for `Fc1ccc(N2CCN=C2c2ccc(C3=NCCN3c3ccc(F)cc3)cc2)cc1` are 144 µM and 12.
The corresponding values for `CC(N)C12CC3CC(CC(C3)C1)C2` (stereo not drawn) [RIMANTADINE] are 62 µM and 6.
For `Clc1ccc(N2CCN=C2c2ccc(C3=NCCN3c3ccc(Cl)cc3)cc2)cc1`, in that order: 9 µM and 2.
As to `Fc1ccc(N2CCN=C2c2ccc(C3=NCCN3)cc2)cc1`, the CC50 at 24 h in data set [1] was more than 971 µM. Further, the selectivity ratio in data set [2] was more than 15.
Turning to `c1cncc(N2CCN=C2c2ccc(C3=NCCN3c3cccnc3)cc2)c1`, the CC50 at 24 h in data set [1] is more than 813 µM. In data set [2], the selectivity ratio is more than 12.
The corresponding values for `c1ccc(N2CCN=C2c2ccc(C3=NCCN3c3ccccn3)cc2)nc1` are 127 µM and 4.
The corresponding values for `c1ccc(N2CCN=C2c2ccc(C3=NCCN3)cc2)cc1` are more than 1030 µM and more than 34.
For `COc1ccc(N2CCN=C2c2ccc(C3=NCCN3)cc2)cc1`, in that order: 224 µM and 5.
On to `COc1ccc(N2CCN=C2c2ccc(C3=NCCN3c3ccc(OC)cc3)cc2)cc1`, for which the CC50 at 24 h in data set [1] is 361 µM. Moreover, the selectivity ratio in data set [2] was 23.
